Results on two compounds are retold here after ChEMBL document CHEMBL1122273, “5-sulfamoylorthanilic acids, a sulfonamide series with salidiuretic activity” (J Med Chem, 1983).

Assay [1] relates to Canis familiaris. Put plainly: Diuretic activity in the dog (2 animals/dose) at (dose 6.25 mg/Kg), when administered perorally. The format is functional, Canis lupus familiaris, Urine. An outline of the steps: (§1)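 Trained male beagles, fasted 24 h with tap water ad libitum. Bladder emptied by catheter, then 20 mL/kg tap water by stomach tube, with 4 mL/kg water at each hourly catheterization up to 8 h. The first 2 h of urine served as control. Oral dosing came after the second catheterization, and 1–6 h urine was pooled. Na⁺ and K⁺ were measured by flame photometry, Cl⁻ argentometrically, in mequiv/kg.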

Assay [2] deals with Canis familiaris. Put plainly: Sailuric activity in the dog measured as concentration of K+ in urinary excretion (2 animals/dose) at (dose 0.78 mg/Kg, po). The format is functional, Canis lupus familiaris, Urine. An outline of the steps: (§2)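 Male beagles trained to the procedures, food withdrawn 24 h before, tap water ad libitum. Bladder emptied by catheter, then 20 mL/kg tap water by stomach tube, plus 4 mL/kg orally at each hourly catheterization up to 8 h. The first 2 h of urine served as control. Compound given orally after the second catheterization. Urine from 1–6 h post-dose pooled; Na⁺ and K⁺ by flame photometry, Cl⁻ argentometrically, in mequiv/kg.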

Assay [3] has as its system Canis familiaris. The experiment in a line: Sailuric activity in the dog measured as concentration of Cl - in urinary excretion (2 animals/dose) at (dose 0.78 mg/Kg, po). It counts as functional, Canis lupus familiaris, Urine. An outline of the steps: as §1
In assay [4] the test system is Canis familiaris. The experiment in a line: Sailuric activity in the dog measured as concentration of Cl - in urinary excretion (2 animals/dose) at (dose 6.25 mg/Kg, po). It counts as functional, Canis lupus familiaris, Urine. An outline of the steps:
as §2

In assay [5] the test system is Canis familiaris. The experiment in a line: Sailuric activity in the dog measured as concentration of K+ in urinary excretion (2 animals/dose) at (dose 6.25 mg/Kg, po). It counts as functional, Canis lupus familiaris, Urine. An outline of the steps: as §2
Assay [6] concerns Canis familiaris. Put plainly: Sailuric activity in the dog measured as concentration of Na+ in urinary excretion (2 animals/dose) at (dose 0.78 mg/Kg, po). It counts as functional, Canis lupus familiaris, Urine. An outline of the steps: as §2
Assay [7] has as its system Canis familiaris. The experiment in a line: Sailuric activity in the dog measured as concentration of Na+ in urinary excretion (2 animals/dose) at (dose 6.25 mg/Kg, po). It counts as functional, Canis lupus familiaris, Urine. Put shortly: as §2
The species named for assay [8] is Rattus norvegicus. The experiment in a line: Diuretic activity in the rats, determined by a modified Lipschitz test. The format is functional, Urine. An outline of the steps:
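Modified Lipschitz test: rats deprived of water 24 h, grouped in threes of similar weight in diuresis funnels. Oral dose of 50 mg/kg, suspended in 2% starch solution, by stomach tube.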

The species named for assay [9] is Rattus norvegicus. Put plainly: Saluretic activity in the rat measured as concentration of chloride in urine. The format is functional. Put shortly:
(§3)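 Rats deprived of food 24 h, water ad libitum, dosed 50 mg/kg by stomach tube as suspension in 2% starch, no extra water load. Groups of three in diuresis funnels; urine over first 5 h collected. Na⁺ and K⁺ by flame photometry, Cl⁻ argentometrically; expressed as mequiv/kg.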

Assay [10] is filed under the species Rattus norvegicus. The experiment in a line: Saluretic activity in the rat measured as concentration of K+ in urine. The format is functional. Put shortly: as §3
For assay [11], the species on record is Rattus norvegicus. Put plainly: Saluretic activity in the rat measured as concentration of Na+ in urine. It counts as functional. Put shortly: as §3
Assay [12] is filed under the species Rattus norvegicus. Put plainly: Effect on Urine flow in rats was evaluated.
The species entered for assay [13] is Rattus norvegicus. Put plainly: Effect on (GFR) glomerular filtration rate in rats was evaluated.
Assay [14] has as its system Canis familiaris. Put plainly: Saluretic activity in the dog measured as concentration of Na+ in urinary excretion (2 animals/dose) at (dose 1.56 mg/Kg, po). The format is functional, Canis lupus familiaris, Urine. An outline of the steps:
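Male beagles trained to rest on a table and to accept stomach tube and catheter. Food withdrawn 24 h before, tap water ad libitum. Bladder emptied by catheter, then 20 mL/kg tap water by stomach tube. Catheterized hourly up to 8 h with 4 mL/kg water orally each time; first 2 h urine served as control. Oral dosing after second catheterization. Pooled 1–6 h urine; Na⁺/K⁺ by flame photometry, Cl⁻ argentometrically.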

The subject of assay [15] is Canis familiaris. The experiment in a line: Diuretic activity in the dog (2 animals/dose) at (dose 1.56 mg/Kg), when administered perorally. The format is functional, Canis lupus familiaris, Urine. Put shortly: as §1
The subject of assay [16] is Canis familiaris. The experiment in a line: Saluretic activity in the dog measured as concentration of K+ in urinary excretion (2 animals/dose) (dose 1.56 mg/kg, p.o.). It counts as functional, Canis lupus familiaris, Urine. The note with it: route oral. An outline of the steps:
as §2

In assay [17] the test system is Canis familiaris. The experiment in a line: Saluretic activity in the dog measured as concentration of Cl - in urinary excretion (2 animals/dose) at (dose 1.56 mg/Kg, po). The format is functional, Canis lupus familiaris, Urine. An outline of the steps:
as §2

The nature of assay [18]: It is the ratio, measured as saluretic activity in the dog as concentration of Na+ in urinary excretion (dose 1.56 mg/Kg, po) to that of K. It counts as functional, Urine. An outline of the steps: as §1
Assay [19] can be described thus: It is the ratio, measured as saluretic activity in the dog as concentration of Cl- in urinary excretion (dose 1.56 mg/Kg, po) to that of (Na+)+(K+). The format is functional, Urine. An outline of the steps:
as §1

As for `NS(=O)(=O)c1cc(C(=O)O)c(NCc2ccco2)cc1Cl` [FUROSEMIDE], the Diuretic activity in the assay with Canis familiaris [1] was 69 ml kg-1 6hr-1; in the assay filed under Rattus norvegicus [8], 4.9 mL/kg. This compound also registered a Saldiuretic activity in the assay with Canis familiaris [2] of 0.5 m equiv 6hr-1 kg-1. Further, the Saluretic activity with Canis familiaris [3] is recorded as 1.85 m equiv 6hr-1 kg-1; in the assay on Canis familiaris [4], 6.27 m equiv 6hr-1 kg-1; with Canis familiaris [5], 1.26 m equiv 6hr-1 kg-1; in the assay on Canis familiaris [6], 1.37 m equiv 6hr-1 kg-1; in the assay on Canis familiaris [7] it was 5.54 m equiv 6hr-1 kg-1; in the assay filed under Rattus norvegicus [9], 7.2 m equiv 5hr-1 kg-1. Also, the Saluretic activity in the assay filed under Rattus norvegicus [10] is on record as 2.6 m equiv 5hr-1 kg-1; in the assay filed under Rattus norvegicus [11] it was 4.8 m equiv 5hr-1 kg-1. Also, in the assay listed under Rattus norvegicus [12], the Volume was 0.998 mL/min/kg. This compound also showed a GFR in the assay filed under Rattus norvegicus [13] of 8.82 mL/min/kg.

In the case of `CCCC[S+]([O-])c1cc(NCc2ccco2)c(S(=O)(=O)[O-])cc1S(N)(=O)=O.[Na+]` (stereo not drawn), the Saluretic activity in the assay with Canis familiaris [14] is on record as 0.89 m equiv 6hr-1 kg-1; in the assay filed under Rattus norvegicus [9] it was 1.4 m equiv 5hr-1 kg-1; in the assay filed under Rattus norvegicus [10], 1 m equiv 5hr-1 kg-1; in the assay filed under Rattus norvegicus [11] it was 0.9 m equiv 5hr-1 kg-1. The Diuretic activity in the assay with Canis familiaris [15] came out at 34.9 ml kg-1 6hr-1; in the assay filed under Rattus norvegicus [8], 1 mL/kg. The Saldiuretic activity with Canis familiaris [16] is given as 0.35 (m equiv) 6hr-1 kg-1; with Canis familiaris [17], 1.43 m equiv 6hr-1 kg-1. Further, the Ratio in assay [18] is 3; in assay [19], 1.
